Reference: ChEMBL document CHEMBL1157336, “Bisabolane sesquiterpenes from the roots of Ligularia cymbulifera” (2006)

What was measured:
Assay type in all cases: functional
Escherichia coli = assay: Antibacterial activity against Escherichia coli ATCC 25922 after 24 hrs by broth microdilution assay; conditions: ATCC 25922, 24 h
How it was run: (§1)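 Broth microdilution MIC in Mueller-Hinton broth; serial doubling dilutions over 0.0024-1.25 mg/mL. Overnight broth cultures, inoculum adjusted to 2 × 10^6 cfu/mL final per well. Incubated at 37 °C for 24 h. MIC read as the lowest concentration without visible growth (no turbidity). Duplicate wells, repeated twice; levofloxacin as positive control.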

Staphylococcus aureus [1] = assay: Antibacterial activity against methicillin-resistant Staphylococcus aureus isolate after 24 hrs by broth microdilution assay
How it was run: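 Clinical MRSA isolate; broth microdilution in Mueller-Hinton broth, twofold serial dilutions over 0.0024-1.25 mg/mL, final inoculum 2 × 10^6 cfu/mL from overnight broth culture; 37 °C, 24 h. MIC taken as lowest concentration without visible turbidity. Duplicate wells, repeated twice; levofloxacin positive control.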

Staphylococcus aureus [2] = assay: Antibacterial activity against Staphylococcus aureus ATCC 25923 after 24 hrs by broth microdilution assay; conditions: ATCC 25923, 24 h; how it was run: as §1
Candida albicans = assay: Antifungal activity against Candida albicans after 48 hrs by broth microdilution assay
How it was run: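 Yeast tested by broth microdilution in Mueller-Hinton broth; samples serially doubled over 0.0024-1.25 mg/mL. Inoculum from overnight broth culture, final 2 × 10^6 cfu/mL per well. Plates held at 30 °C for 48 h. MIC taken as the lowest concentration showing no turbidity. Duplicate, repeated twice; fluconazole positive control.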

Measured: MIC

C=C(C(CC1OC1(C)C)OC(=O)/C(C)=C\C)[C@H]1C[C@H]2O[C@@]2(C)C[C@H]1OC(=O)/C(C)=C\C (some centres not stated)
> 62.5 µg/mL: all assays above

C=C(C(CC(O)C(C)(C)O)OC(=O)/C(C)=C\C)[C@H]1C[C@H]2O[C@@]2(C)[C@@H](O)[C@H]1OC(=O)/C(C)=C\C (some centres not stated)
> 62.5 µg/mL: all assays above

C=C(C(CC(O)C(C)(C)O)OC(=O)/C(C)=C\C)[C@H]1C[C@H]2O[C@@]2(C)C(=O)[C@@H]1OC(=O)/C(C)=C\C (some centres not stated)
> 62.5 µg/mL: all assays above

C=C(C(CC1OC1(C)C)OC(=O)/C(C)=C\C)[C@H]1C[C@H](Cl)[C@@](C)(O)[C@@H](O)[C@H]1OC(=O)/C(C)=C\C (some centres not stated)
> 62.5 µg/mL: all assays above

C=C(C(CC1OC1(C)C)OC(=O)/C(C)=C\C)[C@H]1C[C@H]2O[C@@]2(C)[C@H](OC(=O)/C(C)=C\C)[C@@H]1O (some centres not stated)
> 62.5 µg/mL: all assays above

C=C(C(CC1OC1(C)C)OC(=O)/C(C)=C\C)[C@H]1C[C@H](OC(=O)/C(C)=C\C)[C@@](C)(O)[C@@H](OC(=O)/C(C)=C\C)[C@H]1O (some centres not stated)
> 62.5 µg/mL: all assays above

C=C(C(CC1OC1(C)C)OC(=O)/C(C)=C\C)[C@H]1C[C@@H]2O[C@]2(C)[C@@H](OC(=O)/C(C)=C\C)[C@@H]1O (some centres not stated)
> 62.5 µg/mL: all assays above

C=C(C(CC1OC1(C)C)OC(=O)/C(C)=C\C)[C@H]1C[C@H]2O[C@@]2(C)[C@@H](OC(=O)/C(C)=C\C)[C@H]1OC(=O)/C(C)=C\C (some centres not stated)
> 62.5 µg/mL: all assays above
